The values below come from ChEMBL document CHEMBL1629618, “SOS regulation of qnrB expression” (2009).

What all share (type): functional
For test [1], the system named is Escherichia coli. The test is described as follows: Induction of qnrB1 gene expression in lexA- and recA- positive Escherichia coli J53 at 0.2 ug/ml after 15 mins by quantitative PCR method relative to control. The method in brief:
(§1)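 Plasmid-bearing strains grown in triplicate in LB broth at 37°C to exponential phase. At OD600 0.08 to 0.1, mitomycin C 0.2 μg/ml was added, with one culture left untreated as control. RNA was stabilised, extracted and DNase-treated, then reverse-transcribed with gene-specific reverse primers for real-time qPCR. Levels were calculated by 2−ΔΔCT relative to the unsupplemented control. Experiments repeated at least twice.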

Test [2] deals with Escherichia coli. The test is described as follows: Induction of qnrB4 gene expression in lexA- and recA- positive Escherichia coli J53 at 0.2 ug/ml after 15 mins by quantitative PCR method relative to control. The method in brief:
as §1

Test [3] relates to Escherichia coli. As to the kind of experiment: Induction of qnrB1 gene expression in lexA- and recA- positive Escherichia coli J53 at 0.2 ug/ml after 30 mins by quantitative PCR method relative to control. The method in brief: as §1
For test [4], the system named is Escherichia coli. As to the kind of experiment: Induction of qnrA1 gene expression in lexA- and recA- positive Escherichia coli J53 at 0.2 ug/ml after 30 mins by quantitative PCR method relative to control. The method in brief:
as §1

Test [5] deals with Escherichia coli. As to the kind of experiment: Induction of qnrB4 gene expression in recA-positive lexA deficient Escherichia coli AB1157 expressing deffective lexA gene at 0.2 ug/ml after 30 mins by quantitative PCR method relative to control. The method in brief:
as §1

Test [6] relates to Escherichia coli. As to the kind of experiment: Induction of qnrB4 gene expression in recA-positive Escherichia coli DM49 expressing protease-resistant lexA at 0.2 ug/ml after 30 mins by quantitative PCR method relative to control. The method in brief: as §1
Test [7] deals with Escherichia coli. The test is described as follows: Induction of qnrB4 gene expression in lexA- and recA- positive Escherichia coli J53 at 0.2 ug/ml after 30 mins by quantitative PCR method relative to control. The gist of the method:
as §1

In test [8] the test system is Escherichia coli. As to the kind of experiment: Induction of qnrB4 gene expression in lexA- and recA- positive Escherichia coli AB1157 at 0.2 ug/ml after 30 mins by quantitative PCR method relative to control. The gist of the method:
as §1

With `CO[C@@]12[C@H](COC(N)=O)C3=C(C(=O)C(C)=C(N)C3=O)N1C[C@@H]1N[C@@H]12` [MITOMYCIN], the “fold change (FC)” value is listed as 2.6 in the test on Escherichia coli [1]; 8.2 in the test with Escherichia coli [2]; 2.8 with Escherichia coli [3]; 0.9 with Escherichia coli [4]; 1 with Escherichia coli [5]; 1 in the test on Escherichia coli [6]. Also, the results for the “fold change (FC)” value in the test with Escherichia coli [7] and in the test on Escherichia coli [8] were 7.9 and 2, respectively.
